Converted amounts (≈) assume the structure as drawn. The source made the active and inactive calls. The calls are words filed in the database; no cut-off is given here.
Legend:
[1] = tested on: Candida albicans; experiment: Antimicrobial activity against Candida albicans isolate S at 25 ug/ml grown on Muller-Hinton agar medium after 48 hrs by disk diffusion method; type: functional
In short: (§1)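 Disk diffusion on 90-mm RPMI 1640 with 2% glucose agar or on Mueller-Hinton agar. Plates were swabbed in three directions with a yeast suspension of 1–5 × 10^6 cells/ml. Paper disks (6 mm) held 1, 5 or 25 µg drug. Zone diameters were read at 24 and 48 h; values are means of two experiments.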

[2] = tested on: Clavispora lusitaniae; experiment: Antimicrobial activity against Candida lusitaniae after 48 hrs
[3] = tested on: Candida albicans; experiment: Antimicrobial activity against Candida albicans isolate R at 5 ug/ml grown on Muller-Hinton agar medium after 24 hrs by disk diffusion method; type: functional; in short: as §1
[4] = tested on: Meyerozyma guilliermondii; experiment: Antimicrobial activity against Candida guilliermondii after 48 hrs by 50% endpoint M27-A2 method; type: functional
[5] = tested on: Candida albicans; experiment: Antimicrobial activity against Candida albicans isolate R after 48 hrs by Etest; type: functional
In short: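 Etest on RPMI 1640 agar with 2% glucose, performed according to the manufacturer's recommendations.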

[6] = tested on: Candida tropicalis; experiment: Antimicrobial activity against Candida tropicalis after 48 hrs by 50% endpoint M27-A2 method; type: functional
[7] = tested on: Candida albicans; experiment: Antimicrobial activity against Candida albicans after 48 hrs by 80% endpoint M27-A2 method; type: functional
[8] = tested on: Candida albicans; experiment: Antimicrobial activity against Candida albicans isolate R at 1 ug/ml grown on RPMI 1640 medium after 48 hrs by disk diffusion method; type: functional; in short: as §1
[9] = tested on: Candida albicans; experiment: Antimicrobial activity against Candida albicans isolate R at 5 ug/ml grown on Muller-Hinton agar medium after 48 hrs by disk diffusion method; type: functional; in short: as §1
[10] = tested on: Candida parapsilosis; experiment: Antimicrobial activity against Candida parapsilosis after 24 hrs by M27-A3 method; type: functional; conditions: Lodderomyces parapsilosis
[11] = tested on: Candida albicans; experiment: Antimicrobial activity against Candida albicans isolate R after 48 hrs by microdilution method; type: functional
In short: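 Broth microdilution in microtiter plates, read spectrophotometrically at 490 nm. MIC taken as the lowest drug dilution giving 50% growth inhibition. C. krusei […] run as control in each run. Read at 24 h and 48 h; trailing growth noted at 48 h.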

[12] = tested on: Clavispora lusitaniae; experiment: Antimicrobial activity against Candida lusitaniae after 48 hrs by Etest; type: functional
[13] = tested on: Candida albicans; experiment: Antimicrobial activity against Candida albicans isolate R at 2 ug/ml after 48 hrs by agar dilution method; type: functional, organism-based
In short: (§2)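 Agar dilution on Sabouraud agar with caspofungin at 0, 0.5, 1 and 2 per ml. Isolates were subcultured 2 days on CHROMagar. Suspensions of 1×10^6 to 5×10^6 CFU/ml in sterile water were diluted 1,500-fold, and approximately 3 to 15 cells were spread per agar surface. Growth or no growth was scored, with repeated testing.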

[14] = tested on: Candida tropicalis; experiment: Antimicrobial activity against Candida tropicalis after 48 hrs by broth microdilution method; type: functional
[15] = tested on: Candida albicans; experiment: Antimicrobial activity against Candida albicans after 48 hrs by 50% endpoint M27-A2 method; type: functional
[16] = tested on: Clavispora lusitaniae; experiment: Antimicrobial activity against Candida lusitaniae after 48 hrs by 80% endpoint M27-A method
[17] = tested on: Debaryomyces hansenii; experiment: Antimicrobial activity against Candida famata after 24 hrs by M27-A3 method; type: functional
[18] = tested on: Pichia kudriavzevii; experiment: Antimicrobial activity against Candida krusei after 48 hrs by 50% endpoint M27-A2 method; type: functional
[19] = tested on: Candida albicans; experiment: Antimicrobial activity against Candida albicans obtained from urine of patient 21 days after admission by EUCAST microdilution method; type: functional; conditions: 504 h
In short: (§3)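 EUCAST broth microdilution, plates read spectrophotometrically at 490 nm. MIC is the lowest dilution giving 50% growth inhibition. C. krusei […] control included in each run.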

[20] = tested on: Candida albicans; experiment: Antimicrobial activity against Candida albicans isolate R at 25 ug/ml grown on RPMI 1640 medium after 24 hrs by disk diffusion method; type: functional; in short: as §1
[21] = tested on: Candida albicans; experiment: Antimicrobial activity against Candida albicans isolate C after 48 hrs by EUCAST microdilution method; type: functional; in short: as §3
[22] = tested on: Candida tropicalis; experiment: Antimicrobial activity against Candida tropicalis after 24 hrs by M27-A3 method; type: functional
[23] = tested on: Candida albicans; experiment: Antimicrobial activity against Candida albicans isolate S at 25 ug/ml grown on RPMI 1640 medium after 24 hrs by disk diffusion method; type: functional; in short: as §1
[24] = tested on: Meyerozyma guilliermondii; experiment: Antimicrobial activity against Candida guilliermondii after 48 hrs by NCCLS microdilution method; type: functional
[25] = tested on: Candida albicans; experiment: Antimicrobial activity against Candida albicans isolate R at 1 ug/ml grown on Muller-Hinton agar medium after 24 hrs by disk diffusion method; type: functional; in short: as §1
[26] = tested on: Candida albicans; experiment: Antimicrobial activity against Candida albicans after 24 hrs by M27-A3 method; type: functional
[27] = tested on: Candida albicans; experiment: Antimicrobial activity against Candida albicans isolate C at 2 ug/ml after 48 hrs by agar dilution method; type: functional, organism-based; in short: as §2
[28] = tested on: Candida albicans; experiment: Antimicrobial activity against Candida albicans isolate R at 25 ug/ml grown on Muller-Hinton agar medium after 48 hrs by disk diffusion method; type: functional; in short: as §1
[29] = tested on: Candida albicans; experiment: Antimicrobial activity against Candida albicans isolate S at 25 ug/ml grown on RPMI 1640 medium after 48 hrs by disk diffusion method; type: functional; in short: as §1
[30] = tested on: Candida albicans; experiment: Antimicrobial activity against Candida albicans isolate S at 5 ug/ml grown on Muller-Hinton agar medium after 24 hrs by disk diffusion method; type: functional; in short: as §1
[31] = tested on: Pichia kudriavzevii; experiment: Antimicrobial activity against Candida krusei after 48 hrs by NCCLS microdilution method; type: functional
[32] = tested on: Candida albicans; experiment: Antimicrobial activity against Candida albicans isolate S at 1 ug/ml grown on RPMI 1640 medium after 48 hrs by disk diffusion method; type: functional; in short: as §1
[33] = tested on: Candida tropicalis; experiment: Antimicrobial activity against Candida tropicalis after 48 hrs by 80% endpoint M27-A2 method; type: functional
[34] = tested on: Clavispora lusitaniae; experiment: Antimicrobial activity against Candida lusitaniae after 48 hrs by NCCLS microdilution method; type: functional
[35] = tested on: Nakaseomyces glabratus; experiment: Antimicrobial activity against Candida glabrata after 48 hrs by Etest; type: functional
[36] = tested on: Meyerozyma guilliermondii; experiment: Antimicrobial activity against Candida guilliermondii after 48 hrs by Etest; type: functional
[37] = tested on: Meyerozyma guilliermondii; experiment: Antimicrobial activity against Candida guilliermondii after 48 hrs by 80% endpoint M27-A method
[38] = tested on: Candida parapsilosis; experiment: Antimicrobial activity against Candida parapsilosis after 48 hrs by NCCLS microdilution method; type: functional; conditions: Lodderomyces parapsilosis
[39] = tested on: Candida parapsilosis; experiment: Antimicrobial activity against Candida parapsilosis after 48 hrs by broth microdilution method; type: functional; conditions: Lodderomyces parapsilosis
[40] = tested on: Candida parapsilosis; experiment: Antimicrobial activity against Candida parapsilosis after 48 hrs by 80% endpoint M27-A method; conditions: Lodderomyces parapsilosis
[41] = tested on: Clavispora lusitaniae; experiment: Antimicrobial activity against Candida lusitaniae after 48 hrs by 50% endpoint M27-A2 method; type: functional
[42] = tested on: Candida albicans; experiment: Antimicrobial activity against Candida albicans after 48 hrs by Etest; type: functional
[43] = tested on: Nakaseomyces glabratus; experiment: Antimicrobial activity against Candida glabrata after 48 hrs by NCCLS microdilution method; type: functional
[44] = tested on: Candida albicans; experiment: Antimicrobial activity against Candida albicans isolate S at 5 ug/ml grown on RPMI 1640 medium after 48 hrs by disk diffusion method; type: functional; in short: as §1
[45] = tested on: Candida albicans; experiment: Antimicrobial activity against Candida albicans isolate R after 48 hrs by EUCAST microdilution method; type: functional; in short: as §3
[46] = tested on: Candida parapsilosis; experiment: Antimicrobial activity against Candida parapsilosis after 48 hrs by M27-A method; conditions: Lodderomyces parapsilosis

CC[C@H](C)C[C@H](C)CCCCCCCCC(=O)N[C@H]1C[C@@H](O)[C@@H](NCCN)NC(=O)[C@@H]2[C@@H](O)CCN2C(=O)[C@H]([C@H](O)CCN)NC(=O)[C@H]([C@H](O)[C@@H](O)c2ccc(O)cc2)NC(=O)[C@@H]2C[C@@H](O)CN2C(=O)[C@H]([C@@H](C)O)NC1=O [CASPOFUNGIN]
inhibition zone (IZ) [1]: 24.9 mm | MIC90 [2]: 1 µg/mL (≈ 0.915 µM) | inhibition zone (IZ) [3]: 8.8 mm | MIC90 [4]: 1 µg/mL (≈ 0.915 µM) | MIC [5]: > 32 µg/mL | MIC90 [6]: 1 µg/mL (≈ 0.915 µM) | MIC90 [7]: 0.5 µg/mL (≈ 0.457 µM) | inhibition zone (IZ) [8]: 6.2 mm | inhibition zone (IZ) [9]: 8.8 mm | MIC90 [10]: 1 µg/mL (≈ 0.915 µM) | MIC [11]: 1 µg/mL (≈ 0.915 µM) | MIC90 [12]: 2 µg/mL (≈ 1.83 µM) | growth inhibition (GI) [13]: inactive | MIC90 [14]: 0.25 µg/mL (≈ 0.229 µM) | MIC90 [15]: 0.5 µg/mL (≈ 0.457 µM) | MIC90 [16]: 1 µg/mL (≈ 0.915 µM) | MIC90 [17]: 1 µg/mL (≈ 0.915 µM) | MIC90 [18]: 2 µg/mL (≈ 1.83 µM) | MIC [19]: 1 µg/mL (≈ 0.915 µM) | inhibition zone (IZ) [20]: 12.4 mm | MIC [21]: ≤ 0.06 µg/mL | MIC90 [22]: 0.06 µg/mL (≈ 0.0549 µM) | inhibition zone (IZ) [23]: 25.3 mm | MIC90 [24]: > 16 µg/mL | inhibition zone (IZ) [25]: 6.1 mm | MIC90 [26]: 0.06 µg/mL (≈ 0.0549 µM) | growth inhibition (GI) [27]: Active | inhibition zone (IZ) [28]: 12.7 mm | inhibition zone (IZ) [29]: 26.4 mm | inhibition zone (IZ) [30]: 19.2 mm | MIC90 [31]: 1 µg/mL (≈ 0.915 µM) | inhibition zone (IZ) [32]: 10.5 mm | MIC90 [33]: 0.5 µg/mL (≈ 0.457 µM) | MIC90 [34]: 2 µg/mL (≈ 1.83 µM) | MIC90 [35]: 0.25 µg/mL (≈ 0.229 µM) | MIC90 [36]: > 8 µg/mL | MIC90 [37]: 1 µg/mL (≈ 0.915 µM) | MIC90 [38]: 2 µg/mL (≈ 1.83 µM) | MIC90 [39]: 2 µg/mL (≈ 1.83 µM) | MIC90 [40]: 2 µg/mL (≈ 1.83 µM) | MIC90 [41]: 2 µg/mL (≈ 1.83 µM) | MIC90 [42]: 0.25 µg/mL (≈ 0.229 µM) | MIC90 [43]: 1 µg/mL (≈ 0.915 µM) | inhibition zone (IZ) [44]: 21 mm | MIC [45]: 1 µg/mL (≈ 0.915 µM) | MIC90 [46]: 4 µg/mL (≈ 3.66 µM)
